This is a sample that favours compounds with a hit; in the whole collection about 5.9% have one here.
Lung fibro prol = blocks proliferation of human lung fibroblasts. LL 47 human lung fibroblast viability, ATP luminescence; hits give low values. viability, % at 10 µM. AID 719. 1.1% of 85,000 active;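 active means viability at or below 50% in the single dose screen; inactive means viability above 50%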;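 further: compound exposure lasted 72 h before the ATP readout; 100% = median luminescence of untreated cell-only wells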
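material = human LL 47 lung fibroblast cells | dosing = compounds added from tenfold dosing solution, 0.1% DMSO final | timing = overnight cell rest, 72 h compound treatment at 37 °C | measured by = CellTiter-Glo luminescence measuring cellular ATP | evaluation = % viability versus median cells-only luminescence | control set = cell-only wells, no compound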
H69AR inhibit = blocks growth of human H69AR lung tumor cells; H69AR lung tumor viability, ATP luminescence, 72 h; hits give low values; viability, % at 10 µM; 6% of 85,000 active; AID 598;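 active means viability at or below 40%; inactive means viability above 40%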;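 further: multidrug resistant small cell line overexpressing MRP-1 efflux transporter; 100% = mean luminescence of untreated control wells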
MT1-MMP txn act = MT1-MMP promoter transcription activation | HT1080 MT1-MMP promoter luciferase reporter, luminescence, overnight; hits give high values | activation factor at 10 µM | 0.16% of 86,000 active | AID 750;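 active means activation factor of at least 2 for MT1-MMP transcription at 10 µM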
PTK2B oligo ant = Pyk2 (human) oligomerization antagonism; Q293 cells, Pyk2 FERM NanoBiT luminescence; hits give low values; z-score (the deposit names both 25 µM and 10 µM); 0.83% of 99,000 active;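 active means Z-score of -3 or lower, scaled per plate to the spread of control and sample wells; inactive means z-score above -3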;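 further: negative z-score means lost luminescence so less FERM oligomerization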
Target sequence (Q14289 whole entry, looked up): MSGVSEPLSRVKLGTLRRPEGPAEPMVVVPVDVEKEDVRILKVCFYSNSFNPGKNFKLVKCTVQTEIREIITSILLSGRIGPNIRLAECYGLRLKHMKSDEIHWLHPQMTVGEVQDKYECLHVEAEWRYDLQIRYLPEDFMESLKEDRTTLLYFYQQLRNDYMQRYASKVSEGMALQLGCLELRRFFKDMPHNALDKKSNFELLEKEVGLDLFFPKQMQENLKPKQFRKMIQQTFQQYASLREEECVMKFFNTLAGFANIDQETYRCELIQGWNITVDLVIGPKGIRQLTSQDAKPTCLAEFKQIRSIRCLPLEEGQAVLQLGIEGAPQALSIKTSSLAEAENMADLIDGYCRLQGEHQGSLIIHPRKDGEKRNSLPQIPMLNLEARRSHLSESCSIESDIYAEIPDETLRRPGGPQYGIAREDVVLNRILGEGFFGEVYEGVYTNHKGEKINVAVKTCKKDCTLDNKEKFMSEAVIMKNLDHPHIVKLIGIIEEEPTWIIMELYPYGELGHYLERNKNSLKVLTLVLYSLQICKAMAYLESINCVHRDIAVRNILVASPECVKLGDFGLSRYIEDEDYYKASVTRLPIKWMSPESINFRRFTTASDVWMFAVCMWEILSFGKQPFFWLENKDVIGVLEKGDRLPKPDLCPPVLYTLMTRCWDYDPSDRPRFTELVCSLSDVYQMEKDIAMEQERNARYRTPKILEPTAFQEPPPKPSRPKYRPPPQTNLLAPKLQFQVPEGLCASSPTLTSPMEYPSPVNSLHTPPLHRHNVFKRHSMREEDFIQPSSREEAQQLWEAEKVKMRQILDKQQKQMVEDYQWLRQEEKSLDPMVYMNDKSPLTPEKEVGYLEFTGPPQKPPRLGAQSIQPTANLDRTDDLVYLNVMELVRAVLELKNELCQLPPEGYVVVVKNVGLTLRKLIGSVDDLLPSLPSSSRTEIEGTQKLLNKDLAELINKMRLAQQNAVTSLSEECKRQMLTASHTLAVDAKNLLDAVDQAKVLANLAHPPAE
HUVEC inhibit = human endothelial cell proliferation inhibition; viability, % at 10 µM (by protocol); 1.1% of 86,000 active; HUVEC proliferation, CellTiter-Glo luminescence, 72 h; hits give low values;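 active means viability at or below 30%; inactive means viability above 30%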;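 further: 100% = median luminescence of DMSO-only cell control wells on each plate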
Jurkat viability = cytotoxic compounds reducing Jurkat cell viability | Jurkat E6.1 viability, ATP luminescence, 48 h | inhibition, % at 4 µM | 1.2% of 56,000 active | AID 463;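 active means inhibition above the mean inhibition of all tested compounds plus 3 SD, cut at about 28% in these data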
* hit, by the source's call; · = not tested or not shown.

SMILES | Lung fibro prol | H69AR inhibit | MT1-MMP txn act | PTK2B oligo ant | HUVEC inhibit | Jurkat viability
COc1cc(-c2nnc(-c3cc(OC)c(OC)c(OC)c3)o2)cc(OC)c1OC | 99 | 78 | 1.2 | -0.48 | 79 | ·
CC(C)c1nc2ccc(NC(=O)C3CCCCC3)cc2[nH]1 | 115 | 88 | 1.2 | -0.25 | 87 | ·
COC(=O)Nc1ccc(S(=O)(=O)N2c3ccccc3CCC2C)cc1 (centres undefined) | 49* | 16* | 1.1 | -3.2* | 69 | 92*
COc1ccc(OC)c(N(CC(=O)Nc2ccc3c(c2)OCO3)S(=O)(=O)c2ccccc2)c1 | · | 46 | 1 | -2.3 | 93 | ·
COC(=O)/C(=C\Nc1ccc(Cl)c2ccccc12)c1ncc(C(F)(F)F)cc1Cl | 93 | 33* | 1.2 | -3.4* | 108 | ·
CCn1nnc(-c2ccccc2NS(=O)(=O)c2ccc(C(=O)OC)cc2)n1 | 104 | 17* | 1.1 | -0.18 | 86 | 22
COc1ccc(OC)c(N2C(=O)CC(C(C)c3ccccc3)C2=O)c1 (centres undefined) | 94 | 91 | 1 | 0.13 | 85 | 1
O=c1c(/C=C(\O)c2ccccc2)nc2ccccc2n1-c1ccccc1 | 104 | 39* | 1.1 | 1.3 | 112 | ·
CCC(C)OC(=O)C1=C(C)O[C@]23OC(N)=C(C#N)[C@]12C(=O)c1ccccc13 (some centres undefined) | 96 | 94 | 1.1 | 1.6 | 93 | ·
CC1CN(S(=O)(=O)c2ccc(C(=O)Nc3nnc(-c4ccc5c(c4)CCCC5)o3)cc2)CC(C)O1 (centres undefined) | 39* | 17* | 0.9 | · | 7.0* | -6
Cn1cccc1Cc1nnc(SCC(=O)Nc2nc3ccccc3s2)n1CCc1ccccc1 | 76 | 5.4* | 1 | -0.21 | 43 | 1
O=S(=O)(Nc1ccc(-c2nc3ccccc3o2)cc1)c1ccccc1 | 99 | 92 | 1.2 | -3.5* | 91 | 5
COc1ccc2c(c1)SCCC2=O | · | · | · | 2.8 | · | ·
Cn1c(SCC(=O)n2c3c(c4ccccc42)CCCC3)nnc1-c1ccccc1 | 99 | 95 | 1.1 | 0.16 | 97 | ·
Cc1noc(C)c1CSc1nc2ccccc2c(=O)n1-c1ccc(F)cc1F | 61 | 23* | 0.9 | -1.4 | 51 | 92*
Cc1ccc(-c2noc(-c3cccs3)n2)cc1 | 86 | 40* | 0.6 | 0.21 | 87 | -2
CN(C)c1ccc(C(=O)c2ccc(O)cc2O)cc1 | 109 | 51 | 1.3 | -1.5 | 95 | ·
COc1ccc(O)c(C(=O)CC(=O)c2ccc(F)cc2)c1 | · | · | · | -0.08 | · | 24
CCC(Sc1nc2cc3c(cc2c(=O)n1Cc1ccco1)OCO3)C(=O)Nc1ccccc1OC (centres undefined) | 55 | 7.6* | 0.9 | -1.2 | 25* | ·
COC(=O)c1ccc(NC(=O)c2ccc3c(c2)OCO3)cc1 | 95 | 79 | 1.3 | 0.16 | 90 | -2
CC1(C)CC(=O)C2=C(C1)OC(=O)C2(NC(=O)c1cccs1)C(F)(F)F (centres undefined) | 97 | 97 | 1.2 | -0.17 | 95 | -8
CN(C)c1oc(-c2ccccc2Cl)nc1P(=O)(c1ccccc1)c1ccccc1 | · | · | · | -1.8 | · | ·
O=C(N/N=C/c1ccc(O)cc1)c1ccc(COc2cc(Cl)ccc2Cl)o1 | · | · | · | 0.26 | · | ·
Cc1cc(N2CCN(C)CC2)nc2ccc(NC(=O)c3ccc(Br)o3)cc12 | 43* | 4.2* | 1.4 | -0.61 | 8.2* | ·
CCOc1ccc2[nH]c(=O)c(CN(Cc3ccc(F)cc3)C(=O)c3ccco3)cc2c1 | 78 | 16* | 1 | 1.5 | 49 | 11
SMILES | Lung fibro prol | H69AR inhibit | MT1-MMP txn act | PTK2B oligo ant | HUVEC inhibit | Jurkat viability
O=c1c2ccccc2nc(SCc2nc3ccccc3s2)n1Cc1ccco1 | 60 | 33* | 1.1 | 1.4 | 42 | 6
Cc1c(NC(=O)c2cc3nc(-c4ccc(Br)cc4)cc(C(F)(F)F)n3n2)c(=O)n(-c2ccccc2)n1C | 46* | 0.6* | 1 | -0.97 | 103 | ·
COc1ccc(Cn2c(-c3ccco3)nc3oc4cc(OC)ccc4c(=O)c3c2=O)cc1 | 98 | 20* | 1.9 | 1.3 | 73 | -2
Cc1cc(C)cc(N2CC34C=CC(O3)C(C(=O)OCC(=O)NCc3ccco3)C4C2=O)c1 (centres undefined) | 99 | 82 | 1.3 | 0.28 | 101 | 2
Cc1ccc(-c2csc3ncnc(N4CCN(C(=O)c5ccccc5)CC4)c23)cc1 | 74 | 22* | · | -2.1 | 59 | ·
COc1ccccc1NC(=O)C1=C(C)Nc2nnnn2C1c1cccc(C)c1 (centres undefined) | 85 | 30* | 1.1 | · | 74 | -2
CCOC(=O)N1CCN(C(=O)CSc2cc(C)nc3c(-c4ccccc4OC)c(C)nn23)CC1 | 102 | 39* | 0.9 | -0.27 | 99 | -7

Source: PubChem BioAssay
